{"source": "ChEMBL document CHEMBL1671683", "about": "“Activity of linezolid in an in vitro pharmacokinetic-pharmacodynamic model using different dosages and Staphylococcus aureus and Enterococcus faecalis strains with and without a hypermutator phenotype” (Antimicrob Agents Chemother, 2010)", "key": {"[1]": {"experiment": "Apparent volume of distribution in two-compartment pharmacokinetic/pharmacodynamic model at 200 mg, bid administered as 0.5 hrs infusion", "type": "ADME, organism-based", "settings": "iv"}, "Enterococcus faecalis [2]": {"tested_on": "Enterococcus faecalis", "experiment": "Bactericidal activity against 12.5 hrs peripheral compartment culture samples of Enterococcus faecalis Ef1497 MutM3 in two-compartment pharmacokinetic/pharmacodynamic model assessed as effect on bacterial count at 200 mg, bid administered as 0.5 hr infusion", "type": "functional", "procedure,_shortened": "(§1)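 An 18-h culture concentrated 50-fold was injected into the peripheral compartment 3 h pre-sampling (~10^8 CFU/ml E. faecalis, 10^9 S. aureus). Counts came from dilution plating (detection limit 2–3 log10 CFU/ml), expressed as Δlog CFU/ml from treatment start. Run in duplicate.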"}, "[3]": {"experiment": "Volume of distribution at steady state in two-compartment pharmacokinetic/pharmacodynamic model at 200 mg, bid administered as 0.5 hr infusion over 24 hrs", "type": "ADME, organism-based", "settings": "iv, read-out: Vdss"}, "[4]": {"experiment": "Residual concentration at the end of the administration interval in two-compartment pharmacokinetic/pharmacodynamic model at 200 mg, bid administered as 0.5 hrs infusion", "type": "ADME", "settings": "iv, read-out: Drug uptake"}, "[5]": {"experiment": "Residual concentration at the end of the administration interval in two-compartment pharmacokinetic/pharmacodynamic model at 200 mg, bid administered as 0.5 hr infusion over 24 hrs", "type": "ADME", "settings": "in vivo, iv"}, "Enterococcus faecalis [6]": {"tested_on": "Enterococcus faecalis", "experiment": "ABBC (0 to 24 hrs) in Enterococcus faecalis ATCC 29212 in two-compartment pharmacokinetic/pharmacodynamic model at 600 mg, bid administered as 0.5 hr infusion for 2 days", "type": "functional", "procedure,_shortened": "(§2)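 Hollow-fibre two-compartment model in cation-adjusted, protein-free MH broth at 37°C. Human total-plasma linezolid profile simulated as 0.5-h infusion every 12 h for 48 h. Concentrated 18-h culture injected into the peripheral compartment 3 h before first sample, giving about 10^8 (E. faecalis) or 10^9 (S. aureus) CFU/ml. Viable counts by dilution plating over 0–24 h. Area indices calculated versus growth control curve. Duplicate runs.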"}, "in vitro": {"experiment": "in vitro", "settings": "two-compartment pharmacokinetic/pharmacodynamic model, iv, 200 mg"}, "Enterococcus faecalis [7]": {"tested_on": "Enterococcus faecalis", "experiment": "Bactericidal activity against 12.5 hrs peripheral compartment culture samples of Enterococcus faecalis Ef1497 in two-compartment pharmacokinetic/pharmacodynamic model assessed as effect on bacterial count at 600 mg, bid administered as 0.5 hr infusion", "type": "functional", "procedure,_shortened": "as §1"}, "[8]": {"experiment": "Cmax in two-compartment pharmacokinetic/pharmacodynamic model at 200 mg, bid administered as 0.5 hr infusion over 24 hrs", "type": "ADME, organism-based", "set-up": "dose 200 mg", "settings": "iv"}, "[9]": {"experiment": "Apparent volume of distribution in two-compartment pharmacokinetic/pharmacodynamic model bid administered as 0.5 hr infusion over 24 hrs", "settings": "in vivo, iv"}, "Enterococcus faecalis [10]": {"tested_on": "Enterococcus faecalis", "experiment": "Bactericidal activity against 12 hrs peripheral compartment culture samples of Enterococcus faecalis Ef1497 in two-compartment pharmacokinetic/pharmacodynamic model assessed as effect on bacterial count at 800 mg, bid administered as 0.5 hr infusion", "type": "functional", "procedure,_shortened": "as §1"}, "Enterococcus faecalis [11]": {"tested_on": "Enterococcus faecalis", "experiment": "Bactericidal activity against 0.5 hrs peripheral compartment culture samples of Enterococcus faecalis ATCC 29212 in two-compartment pharmacokinetic/pharmacodynamic model assessed as effect on bacterial count at 200 mg, bid administered as 0.5 hr infusion", "type": "functional", "procedure,_shortened": "(§3)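 Two-compartment hollow-fibre model in cation-adjusted, protein-free MH broth, 37°C. Linezolid given as simulated 0.5-h infusion twice daily. Inoculum grown 18 h, concentrated 50-fold and placed in the peripheral compartment 3 h before t0. Peripheral samples at set times counted by dilution plating. First 10-fold dilution not plated, limiting detection to 2–3 log10 CFU/ml. Δlog CFU/ml taken from t0 count. Duplicates.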"}, "[12]": {"experiment": "Apparent volume of distribution in two-compartment pharmacokinetic/pharmacodynamic model at 800 mg, bid administered as 0.5 hrs infusion", "type": "ADME, organism-based", "settings": "iv"}, "Enterococcus faecalis [13]": {"tested_on": "Enterococcus faecalis", "experiment": "Bactericidal activity against 12 hrs peripheral compartment culture samples of Enterococcus faecalis ATCC 29212 in two-compartment pharmacokinetic/pharmacodynamic model assessed as effect on bacterial count at 600 mg, bid administered as 0.5 hr infusion", "type": "functional", "procedure,_shortened": "as §3"}, "Enterococcus faecalis [14]": {"tested_on": "Enterococcus faecalis", "experiment": "Bactericidal activity against 12 hrs peripheral compartment culture samples of Enterococcus faecalis Ef1497 in two-compartment pharmacokinetic/pharmacodynamic model assessed as effect on bacterial count at 600 mg, bid administered as 0.5 hr infusion", "type": "functional", "procedure,_shortened": "as §3"}, "[15]": {"experiment": "AUC in two-compartment pharmacokinetic/pharmacodynamic model at 200 mg, bid administered as 0.5 hrs infusion", "type": "ADME", "settings": "iv"}, "Enterococcus faecalis [16]": {"tested_on": "Enterococcus faecalis", "experiment": "Bactericidal activity against 1 hr peripheral compartment culture samples of Enterococcus faecalis Ef1497 MutM3 in two-compartment pharmacokinetic/pharmacodynamic model assessed as effect on bacterial count at 600 mg, bid administered as 0.5 hr infusion", "type": "functional", "procedure,_shortened": "as §3"}, "[17]": {"experiment": "Total clearance in two-compartment pharmacokinetic/pharmacodynamic model at 200 mg, bid administered as 0.5 hrs infusion", "type": "ADME, organism-based", "settings": "iv"}, "Enterococcus faecalis [18]": {"tested_on": "Enterococcus faecalis", "experiment": "Bactericidal activity against 14 hrs peripheral compartment culture samples of Enterococcus faecalis ATCC 29212 in two-compartment pharmacokinetic/pharmacodynamic model assessed as effect on bacterial count at 600 mg, bid administered as 0.5 hr infusion", "type": "functional", "procedure,_shortened": "as §1"}, "Enterococcus faecalis [19]": {"tested_on": "Enterococcus faecalis", "experiment": "Bactericidal activity against 48 hrs peripheral compartment culture samples of Enterococcus faecalis Ef1497 in two-compartment pharmacokinetic/pharmacodynamic model assessed as effect on bacterial count at 600 mg, bid administered as 0.5 hr infusion", "type": "functional", "procedure,_shortened": "as §1"}, "Enterococcus faecalis [20]": {"tested_on": "Enterococcus faecalis", "experiment": "Bactericidal activity against 12 hrs peripheral compartment culture samples of Enterococcus faecalis Ef1497 MutM3 in two-compartment pharmacokinetic/pharmacodynamic model assessed as effect on bacterial count at 600 mg, bid administered as 0.5 hr infusion", "type": "functional", "procedure,_shortened": "as §3"}, "Enterococcus faecalis [21]": {"tested_on": "Enterococcus faecalis", "experiment": "Bactericidal activity against 14 hrs peripheral compartment culture samples of Enterococcus faecalis Ef1497 MutM3 in two-compartment pharmacokinetic/pharmacodynamic model assessed as effect on bacterial count at 200 mg, bid administered as 0.5 hr infusion", "type": "functional", "procedure,_shortened": "as §1"}, "Enterococcus faecalis [22]": {"tested_on": "Enterococcus faecalis", "experiment": "Bactericidal activity against 12 hrs peripheral compartment culture samples of Enterococcus faecalis ATCC 29212 in two-compartment pharmacokinetic/pharmacodynamic model assessed as effect on bacterial count at 200 mg, bid administered as 0.5 hr infusion", "type": "functional", "procedure,_shortened": "as §3"}, "Enterococcus faecalis [23]": {"tested_on": "Enterococcus faecalis", "experiment": "Bactericidal activity against 12.5 hrs peripheral compartment culture samples of Enterococcus faecalis Ef1497 in two-compartment pharmacokinetic/pharmacodynamic model assessed as effect on bacterial count at 800 mg, bid administered as 0.5 hr infusion", "type": "functional", "procedure,_shortened": "as §1"}, "[24]": {"tested_on": "Staphylococcus aureus subsp. aureus RN4220", "experiment": "ABBC (0 to 24 hrs) in Staphylococcus aureus RN4220 in two-compartment pharmacokinetic/pharmacodynamic model at 600 mg, bid administered as 0.5 hr infusion for 2 days", "procedure,_shortened": "as §2"}, "Enterococcus faecalis [25]": {"tested_on": "Enterococcus faecalis", "experiment": "ABBC (0 to 24 hrs) in Enterococcus faecalis ATCC 29212 in two-compartment pharmacokinetic/pharmacodynamic model at 200 mg, bid administered as 0.5 hr infusion for 2 days", "type": "functional", "procedure,_shortened": "as §2"}, "Staphylococcus aureus": {"tested_on": "Staphylococcus aureus", "experiment": "Bactericidal activity against 14 hrs peripheral compartment culture samples of Staphylococcus aureus RN4220 MutS2 in two-compartment pharmacokinetic/pharmacodynamic model assessed as effect on bacterial count at 600 mg, bid administered as 0.5 hr infusion", "type": "functional", "procedure,_shortened": "as §1"}, "[26]": {"experiment": "Elimination half-life in healthy human at 600 mg, iv, bid administered as 0.5 hr infusion", "type": "ADME, organism-based", "settings": "in vivo, read-out: beta t1/2 (converted)"}}, "data": [{"smiles": "CC(=O)NC[C@H]1CN(c2ccc(N3CCOCC3)c(F)c2)C(=O)O1", "note": "[LINEZOLID]", "values": [{"measurement": "Vd", "setting": "[1]", "result": 141, "unit": "L"}, {"measurement": "log10CFU/ml", "setting": "Enterococcus faecalis [2]", "result": 0.23}, {"measurement": "Vd", "setting": "[3]", "result": 117, "unit": "L"}, {"measurement": "concentration at 0.5 h", "setting": "[4]", "result": 390, "unit": "ng/mL"}, {"measurement": "Drug uptake", "setting": "[5]", "result": 0.31, "unit": "µg/mL"}, {"measurement": "ABBC", "setting": "Enterococcus faecalis [6]", "result": 1.32, "unit": "log10CFU/ml.hr"}, {"measurement": "half-life", "setting": "in vitro", "result": 6.27, "unit": "h"}, {"measurement": "log10CFU/ml", "setting": "Enterococcus faecalis [7]", "result": -0.14}, {"measurement": "Cmax", "setting": "[8]", "result": 4790, "unit": "ng/mL"}, {"measurement": "Vd", "setting": "[9]", "result": 115, "unit": "L"}, {"measurement": "log10CFU/ml", "setting": "Enterococcus faecalis [10]", "result": -0.16}, {"measurement": "log10CFU/ml", "setting": "Enterococcus faecalis [11]", "result": -0.08}, {"measurement": "Vd", "setting": "[12]", "result": 124, "unit": "L"}, {"measurement": "log10CFU/ml", "setting": "Enterococcus faecalis [13]", "result": 0.15}, {"measurement": "log10CFU/ml", "setting": "Enterococcus faecalis [14]", "result": -0.12}, {"measurement": "AUC at 0.5 h", "setting": "[15]", "result": 10100, "unit": "ng·h/mL"}, {"measurement": "log10CFU/ml", "setting": "Enterococcus faecalis [16]", "result": -0.01}, {"measurement": "clearance", "setting": "[17]", "result": 248, "unit": "mL/min"}, {"measurement": "log10CFU/ml", "setting": "Enterococcus faecalis [18]", "result": 0.18}, {"measurement": "log10CFU/ml", "setting": "Enterococcus faecalis [19]", "result": 0.39}, {"measurement": "log10CFU/ml", "setting": "Enterococcus faecalis [20]", "result": 0.19}, {"measurement": "log10CFU/ml", "setting": "Enterococcus faecalis [21]", "result": 0.41}, {"measurement": "log10CFU/ml", "setting": "Enterococcus faecalis [22]", "result": 0.14}, {"measurement": "log10CFU/ml", "setting": "Enterococcus faecalis [23]", "result": -0.03}, {"measurement": "ABBC", "setting": "[24]", "result": -1.21, "unit": "log10CFU/ml.hr"}, {"measurement": "ABBC", "setting": "Enterococcus faecalis [25]", "result": 5.11, "unit": "log10CFU/ml.hr"}, {"measurement": "log10CFU/ml", "setting": "Staphylococcus aureus", "result": -0.58}, {"measurement": "half-life", "setting": "[26]", "result": 5.1, "unit": "h"}]}]}
